The list is not random: actives were taken first. Their share in the collection is about 2.9%.
ABHD4 inh: inhibits mouse alpha/beta hydrolase domain 4; AID 720543; 370,000 compounds, 0.54% hits; inhibition, % at 8.92 µM; purified mABHD4, FP-Rh probe fluorescence polarization; Q8VD66;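 active = inhibition exceeding the mean over every tested compound plus 3 SD, cut at about 30% in these data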
Target sequence (Q8VD66 whole entry, looked up, the tested form may be a part): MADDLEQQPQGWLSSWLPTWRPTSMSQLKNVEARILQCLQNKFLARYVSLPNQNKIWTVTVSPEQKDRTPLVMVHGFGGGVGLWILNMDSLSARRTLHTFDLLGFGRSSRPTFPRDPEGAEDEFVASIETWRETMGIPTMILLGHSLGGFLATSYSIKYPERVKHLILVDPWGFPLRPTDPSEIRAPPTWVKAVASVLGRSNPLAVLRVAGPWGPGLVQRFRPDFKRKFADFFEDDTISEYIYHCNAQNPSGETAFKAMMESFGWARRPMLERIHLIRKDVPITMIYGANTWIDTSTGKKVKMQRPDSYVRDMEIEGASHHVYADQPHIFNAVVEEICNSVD
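Doses – 8.92 µM, single dose · Material – wild-type mouse ABHD4 protein · Replication – single well per compound (singlicate) · Measure – percent inhibition of probe binding, normalized to plate controls · Schedule – 45 min compound pre-incubation plus 60 min probe step, 25 °C · Detection – fluorescence polarization with parallel and perpendicular emission, 525/598 nm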
ATG4B inh: ATG4B (human) cysteine protease inhibition; ATG4B cleavage of LC3-PLA2, NBD-HPC fluorescence, 1 h; inhibition, % at 8.33 µM; 340,000 compounds, 0.51% hits; in the data active = inhibition above about 40%
HTRA1 inh: inhibitors of human serine peptidase HTRA1; Q92743; recombinant HTRA1, FP-rhodamine activity-based probe, fluorescence polarization; inhibition, % at 5.96 µM; 340,000 compounds, 0.5% hits; in the data active = inhibition above about 36%
TCR-CD3 inh: inhibitors of human TCR-CD3 interaction; TAMRA-labeled TCR probe fluorescence, biochemical; inhibition, % at 9.4 µM; 360,000 compounds, 0.37% hits; AID 651800; in the data active = inhibition above about 19%;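 note: recombinant mutant TCR 2C K166C tagged with TAMRA read by polarization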
SIAE primary: human SIAE inhibition, primary screen | SIAE FP-Rh probe binding, fluorescence polarization | inhibition, % at 9.66 µM | 370,000 compounds, 0.69% hits | Q9HAT2;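 active = inhibition above a cutoff: mean of compounds within the control limits plus 3 SD of those, cut at about 17% in these data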
PRMT1 inh: blocks human protein arginine methyltransferase 1; inhibition, % at 2.79 µM; 370,000 compounds, 1.3% hits; Q99873; recombinant PRMT1, activity-based probe fluorescence polarization;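 active = inhibition above about 21% made by adding two undisclosed values, limit read from the data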
ATG4B confirm: ATG4B (human) inhibition, single-dose confirmed; shares compounds with ATG4B inh; ATG4B protease fluorescent substrate cleavage assay; inhibition, % at 8.33 µM; 320 compounds, 92% hits; in the data active = inhibition above about 39%
PLA2 ctr: inhibits human PLA2, flagging false ATG4B inhibitors. shares compounds with ATG4B inh. purified PLA2, NBD-C6-HPC fluorescence, 45 min. inhibition, % at 8.33 µM. 1,600 compounds, 66% hits; in the data active = inhibition above about 50%
Target sequence (P04054 whole entry, looked up): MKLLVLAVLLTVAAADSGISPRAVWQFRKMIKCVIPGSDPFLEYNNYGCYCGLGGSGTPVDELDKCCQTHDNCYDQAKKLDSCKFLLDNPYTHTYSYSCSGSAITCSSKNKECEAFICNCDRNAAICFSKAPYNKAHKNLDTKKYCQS
Hits are given with their value; – = inactive; · = not tested or not shown.

SMILES	ABHD4 inh	ATG4B inh	HTRA1 inh	TCR-CD3 inh	SIAE primary	PRMT1 inh	PLA2 ctr	others
O=S(=O)(c1cccs1)N1CCN(c2ccccc2Cl)CC1	–	45	–	–	–	–	64
COc1cccc(CNc2nc3cc(-c4ccccc4C)sc3c(=O)n2C)c1	–	·	·	–	–	–	·
COc1ccc2[nH]c(C(=O)N3CCc4ccccc4C3)c(C)c2c1	–	62	–	–	–	–	64
COc1ccc(Cl)cc1NC(=O)Nc1cccc([N+](=O)[O-])c1C	–	78	–	–	–	–	86
COCCN=c1scc(-c2cc(OC)c(OC)c(OC)c2)n1/N=C/c1c(C)[nH]c2ccccc12	–	43	–	–	–	–	71
CN1C(=O)C2(NCCc3c2[nH]c2ccccc32)c2ccccc21 (centres undefined)	–	–	–	–	–	–	·
CC(=O)Nc1ccc(-c2cc(N)n(-c3ccccc3)n2)cc1	–	–	–	–	–	–	·
COc1ccc(Br)cc1CNC(=O)CN1C(=O)C(c2ccccc2)Oc2cccnc21 (centres undefined)	–	59	–	–	–	–	67
O=C(COC(=O)c1cccc(S(=O)(=O)NCc2ccccc2)c1)c1ccccc1	–	47	–	–	–	–	55
Cc1cc(C(=O)O[C@H]2CCC[C@]3(C(=O)N(Cc4ccccc4)c4ccccc43)[C@H]2NC(=O)CCc2ccccc2)no1	–	·	·	·	–	–	·
O=C(Nc1nc2c(cc3c4c(cccc42)CC3)s1)c1ccccc1Cl	–	43	–	–	–	–	–	ATG4B confirm=60
COc1ccc(-n2nc3c(N4CCC(C(=O)N5CCCCCC5)CC4)nnc(C)c3c2C)cc1	–	75	–	–	–	–	79
NC(=O)/C(=C/c1ccco1)NC(=O)/C=C/c1ccccc1	–	50	–	–	–	–	68
O=C(C(=O)N1CCC(CNS(=O)(=O)c2ccc(F)cc2)CC1)c1cccs1	–	·	·	–	–	–	·
Cn1cccc1C(=O)N1CCN(S(=O)(=O)c2cccs2)CC1	–	·	·	·	–	–	·
CCOc1cc(/C=C2\SC(=O)N(CC(=O)Nc3ccccc3F)C2=O)cc([N+](=O)[O-])c1O	–	43	–	–	–	–	–	ATG4B confirm=59
c1ccc(Cc2c[nH]c3ccccc23)cc1	–	–	–	–	–	–	·
COc1ccc(NC(=O)c2cc(Br)c(Br)s2)cn1	–	–	–	–	–	–	·
CC1=CC(C)(C)N2C(=O)C3(NCCc4c3[nH]c3ccccc43)c3cc(C)cc1c32 (centres undefined)	–	58	–	–	–	–	69
Cc1nnc(N2CCC(C(=O)N3CCCCCC3)CC2)c2nn(-c3ccc(Cl)cc3)c(C)c12	–	76	–	–	–	–	86
CC(=O)NC(Cc1ccc2c(c1)OCO2)C(=O)N1CCCN(C(C)=O)CC1 (centres undefined)	–	·	·	·	–	–	·
COc1ccccc1CNC(=O)c1ccccc1OCc1ccc(F)cc1	–	44	–	–	–	–	–	ATG4B confirm=75
COc1ccc(N=Cc2sc(O)c3ccccc23)cc1	–	–	–	–	–	–	·
Cc1ccc(CNc2ncnc3cc(Cl)ccc23)cc1	–	–	–	–	–	–	·
CC1(C)C(/C=C/C=C/C=C/C=C2\N(CCCCS(=O)(=O)O)c3ccc4ccccc4c3C2(C)C)=[N+](CCCCS(=O)(=O)[O-])c2ccc3ccccc3c21	·	90	–	·	·	·	95
SMILES	ABHD4 inh	ATG4B inh	HTRA1 inh	TCR-CD3 inh	SIAE primary	PRMT1 inh	PLA2 ctr	others
O=C(Nc1c(Cl)cccc1Cl)c1cc(-c2ccco2)on1	–	43	–	–	–	–	–	ATG4B confirm=67
Cc1ccc(-c2csc3nc(SCC(=O)Nc4ccc(Cl)c(C(=O)O)c4)[nH]c(=O)c23)cc1	–	78	–	–	–	–	78
COCc1cc(=O)n2[nH]cc(-c3ccccc3)c2n1	–	–	–	–	–	–	·
CC1(C)CC(=O)C2=C(C1)OC(N)=C(C#N)C21CCN(Cc2ccccc2)CC1	–	–	–	–	–	–	·
COc1ccc(C2C(C(=O)Nc3c(C)cccc3C)CCC(=O)N2c2ccc(OC)cc2)cc1 (centres undefined)	–	·	·	·	–	–	·
COc1ccc(NC(=O)CCCN2C(=O)C(c3ccccc3)Oc3cccnc32)cc1OC (centres undefined)	–	–	–	–	–	–	·
CC(=O)Nc1sc2c(c1-c1nc3ccccc3s1)CCN(C)C2	–	·	·	·	–	–	·
Cc1ccccc1CS(=O)(=O)Cc1ccc(C(=O)Nc2ccc(F)cc2F)o1	–	·	·	·	–	–	·
O=c1oc2ccccc2cc1-c1csc(NN=C2CCCCC2)n1	–	41	–	–	–	–	66
Fc1ccccc1C1CC(c2ccco2)=Nc2ccccc2S1 (centres undefined)	–	53	–	–	–	71	73
C/C=C/c1ccc(Oc2nnnn2-c2ccc(C(N)=O)cc2)c(OC)c1	–	69	–	–	–	–	80
CCC(=O)N1CCN(c2nc(CC)nc3sc4c(c23)CCCC4)CC1	–	54	–	–	–	–	64
Cc1nn(-c2ccccc2)c(C)c1C=NNC(=O)CSc1nc2ccccc2n1C	–	·	·	·	–	–	·
CC(C)Oc1ccc(C(CC(=O)NCc2ccco2)c2ccccc2)cc1 (centres undefined)	–	44	–	–	–	–	–	ATG4B confirm=65
CCc1nc(N2CCN(C(=S)NCCCOC)CC2)c2c3c(sc2n1)CCCC3	–	72	–	–	–	–	80
COc1ccc(-c2cn(-c3ccc(C)c(Cl)c3)c(=S)[nH]2)cc1OC	–	–	–	–	–	–	·
O=C(O)c1ccc(-c2cccc([N+](=O)[O-])c2)o1	–	–	–	–	–	–	·
CCOC(=O)CSc1nc2ccccc2c(=O)n1CC(C)C	–	57	–	–	–	–	56
Cc1ccc(-c2cc(-c3ccccc3Cl)[nH]n2)c(O)c1	–	68	–	–	–	–	77
COc1ccc2nc(N3C(=O)C(O)=C(C(=O)c4ccco4)C3c3ccccc3OC)sc2c1 (centres undefined)	–	–	–	–	–	–	·
O=C(NNc1c2ccccc2nc2ccccc12)c1ccc(O)cc1	–	–	–	–	–	–	·
O=C(N/N=C/C=C/c1ccccc1[N+](=O)[O-])c1cc(-c2ccccc2)n[nH]1	–	47	–	–	–	–	–
CCOC(=O)c1ccc(/C=C2/C=C(c3ccccc3)N(c3ccc(Cl)c(C(=O)O)c3)C2=O)cc1	–	56	–	–	–	–	–	ATG4B confirm=77
